In ChEMBL document CHEMBL1149024, “Naturally occurring antiacne agents” (1994) one finds Activity, MBC and MIC data, which are given here for 39 molecules.

Each structure is given as a SMILES string. Converted amounts (≈) assume the structure as drawn. The source made the active and inactive calls.

In assay [1] the test system is Cutibacterium acnes. Kind of assay: Antimicrobial activity at exponential growth phase of Propionibacterium acnes ATCC 11827 assessed as log units reduction in CFU/ml at 1.56 ug/ml after 48 hrs by time-kill curve method. In kind it is functional, organism-based. The gist of the method: (§1)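 Growth-phase time-kill: P. acnes ATCC 11827 was grown in NYG broth from a 1 × 10^6 to 5 × 10^6 CFU/ml inoculum. The compound (DMF stock) was added after 0, 8 or 32 h of incubation. Viable counts were taken 24 and 48 h after addition by serial 10-fold dilution plating on Actinomyces agar, incubated anaerobically at 37° for 3 days. Reduction is expressed as log CFU/ml.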

The subject of assay [2] is Cutibacterium acnes. As to the kind of experiment: Antimicrobial activity Propionibacterium acnes ATCC 11827 at 1.56 ug/ml after 3 days by time-kill curve method. In kind it is functional, organism-based. The gist of the method:
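P. acnes ATCC 11827, from a two-day-old culture, was inoculated into NYG broth (0.8% nutrient broth, 0.5% yeast extract, 0.1% glucose) containing the compound predissolved in DMF. Initial inoculum was 1 × 10^6 to 5 × 10^6 CFU/ml. Viable counts were taken at 8, 24 and 48 h from serial 10-fold dilutions on Actinomyces agar, incubated anaerobically at 37° for 3 days.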

Assay [3] deals with Cutibacterium acnes. As to the kind of experiment: Antimicrobial activity at exponential growth phase of Propionibacterium acnes ATCC 11827 assessed as log units reduction in CFU/ml at 6.25 ug/ml after 48 hrs by time-kill curve method. The assay is classed as functional, organism-based. The gist of the method: as §1
The test system of assay [4] is Cutibacterium acnes. As to the kind of experiment: Antimicrobial activity Propionibacterium acnes ATCC 11827 after 2 days by broth dilution method. The assay is classed as functional. The gist of the method:
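Serial twofold dilutions in DMF; 30 µl of each added to 3 ml NYG broth (0.8% nutrient broth, 0.5% yeast extract, 0.1% glucose), then inoculated with 30 µl of a two-day-old culture. Incubated 2 days at 37°; growth read as turbidity (OD 660 nm). MIC is the lowest concentration giving complete growth inhibition, determined at least twice.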
Background: In broth dilution the organism is exposed to a series of concentrations in liquid medium.

The subject of assay [5] is Cutibacterium acnes. Kind of assay: Antimicrobial activity at lag growth phase of Propionibacterium acnes ATCC 11827 assessed as log units reduction in CFU/ml at 25 ug/ml after 48 hrs by time-kill curve method. In kind it is functional. The gist of the method:
(§2)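 A 30 µl aliquot of two-day-old culture went into 3 ml NYG broth (initial inoculum 1 × 10^6 to 5 × 10^6 CFU/ml). Compound, dissolved in DMF, was added at set times after incubation began. Viable counts were taken 24 and 48 h after addition from serial 10-fold dilutions plated on Actinomyces agar, incubated anaerobically 3 days at 37°.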

In assay [6] the test system is Cutibacterium acnes. As to the kind of experiment: Antimicrobial activity at exponential growth phase of Propionibacterium acnes ATCC 11827 assessed as log units reduction in CFU/ml at 25 ug/ml after 48 hrs by time-kill curve method. In kind it is functional, organism-based. The gist of the method: as §2
Setting [7] is: Cutibacterium acnes, ATCC 11827, 48 h.
[8] abbreviates: Cutibacterium acnes, ATCC 11827, 48 h, read-out: MIC.

Turning to `CCCCCCCCCCCCCCCO`, the result in the assay on Cutibacterium acnes [1] and in the assay with Cutibacterium acnes [3] was inactive. Further, the outcome in the assay with Cutibacterium acnes [2] and in the assay on Cutibacterium acnes [6] was Active. For the same molecule, the minimal bactericidal concentration (MBC) (commonly the smallest concentration meeting the test's criterion for killing) against Cutibacterium acnes [4] (setting [7]) was 1.56 µg/mL (≈ 6.83 µM). Further, the MIC (commonly the least concentration at which growth counts as inhibited) in the assay on Cutibacterium acnes [4] (setting [8]) came out at 0.78 µg/mL (≈ 3.41 µM). In addition, the Activity in the assay with Cutibacterium acnes [5] is more than 2.
For `CCCCCCCCCCCCCCCCCO`, in the assay with Cutibacterium acnes [4] (setting [8]), the MIC is more than 800 µg/mL.
Same read-out and setting: the value for `CCCCCCCCc1cccc(O)c1C(=O)O` was 3.13 µg/mL (≈ 12.5 µM); that for `CCCCCCCCCCc1cccc(O)c1C(=O)O` was 1.56 µg/mL (≈ 5.6 µM); that for `CCCCCCCCCCC(C)O` (configuration not stated) was 12.5 µg/mL (≈ 67.1 µM).
Still for that read-out and setting: the value for `CCCCCCCCCCCCCCC(C)O` (configuration not stated) was 0.78 µg/mL (≈ 3.22 µM); that for `CCCCCCCCCCCCC(C)O` (configuration not stated) was 3.13 µg/mL (≈ 14.6 µM); that for `CCC/C=C\C/C=C\CCCCCCCc1cccc(O)c1C(=O)O` was 0.78 µg/mL (≈ 2.26 µM).
The same measure, in the same setting: the result for `CCCCCCCCCCCCc1cccc(O)c1C(=O)O` reads 0.39 µg/mL (≈ 1.27 µM).
In the case of `CCCCCCCCCCCCCCCCCCCCc1cccc(O)c1C(=O)O`, the MIC in the assay with Cutibacterium acnes [4] (setting [8]) is more than 800 µg/mL.
The same measure, in the same setting: the value for `CCCCCCC(O)CC` (configuration not stated) was 200 µg/mL (≈ 1390 µM).
As for `CCCCCc1cccc(O)c1C(=O)O`, the minimum inhibitory concentration (MIC) with Cutibacterium acnes [4] (setting [8]) turned out to be 100 µg/mL (≈ 480 µM).
On the same count and under the same terms, the value for `Cc1cccc(O)c1C(=O)O` was 200 µg/mL (≈ 1310 µM); that for `CCCCCCC(C)O` (configuration not stated) was 800 µg/mL (≈ 6140 µM); that for `CCCCCCCCCCCCCCCCC(C)O` (configuration not stated) was more than 800 µg/mL.
The same measure, in the same setting: the result for `C=C1[C@H]2CC[C@H](C2)C1(C)C` reads 25 µg/mL (≈ 184 µM).
The same measure, in the same setting: the value for `CCCCCCCCCCCCCCCCCCCCO` [1-EICOSANOL] was more than 800 µg/mL.
`CCCCCCCO` [1-HEPTANOL] registered an MBC in the assay with Cutibacterium acnes [4] (setting [7]) of 800 µg/mL (≈ 6880 µM). Also, the MIC in the assay with Cutibacterium acnes [4] (setting [8]) is 400 µg/mL (≈ 3440 µM).
As to `CCCCCCO` [1-HEXANOL], the minimal inhibitory concentration (MIC) with Cutibacterium acnes [4] (setting [8]) is more than 800 µg/mL.
The same measure, in the same setting: the result for `CCCCCC(C)O` (configuration not stated) [2-HEPTANOL] reads 800 µg/mL (≈ 6880 µM); that for `CCCCC(C)O` (configuration not stated) [2-HEXANOL], 800 µg/mL (≈ 7830 µM); that for `CCCCCCCC(C)O` (configuration not stated) [2-NONANOL], 400 µg/mL (≈ 2770 µM).
On the same count and under the same terms, the value for `CCCCC(O)CC` (configuration not stated) [3-HEPTANOL] was 800 µg/mL (≈ 6880 µM).
Regarding `CCCCCC(O)CC` (configuration not stated) [3-OCTANOL], the MIC in the assay with Cutibacterium acnes [4] (setting [8]) came out at 400 µg/mL (≈ 3070 µM).
The same measure, in the same setting: the value for `CC1=C[C@@H]2C(=C(C)CC[C@H]2C(C)C)CC1` [(+)-DELTA-CADINENE] was 3.13 µg/mL (≈ 15.3 µM); that for `C=C1[C@@H]2CC[C@@H](C2)C1(C)C` [(-)-CAMPHENE] was 25 µg/mL (≈ 184 µM).
Consider `CC(C)C1=CC2=CC[C@@H]3[C@](C)(CCC[C@@]3(C)C(=O)O)[C@H]2CC1` [ABIETIC ACID], for which the MIC in the assay with Cutibacterium acnes [4] (setting [8]) stood at 25 µg/mL (≈ 82.7 µM).
Same read-out and setting: the result for `C/C1=C\CC/C(C)=C/CC(C)(C)/C=C/C1` [ALPHA-HUMULONE] reads 3.13 µg/mL (≈ 15.3 µM); that for `CC1=CCC2CC1C2(C)C` (stereo not drawn) [ALPHA-PINENE], 25 µg/mL (≈ 184 µM).
On to `CC1=CC[C@@H](C(C)(C)O)CC1` [ALPHA-TERPINEOL], for which the MIC with Cutibacterium acnes [4] (setting [8]) came to 100 µg/mL (≈ 648 µM).
On the same count and under the same terms, the result for `C=CC/C=C\C/C=C\CCCCCCCc1cccc(O)c1C(=O)O` [ANACARDIC ACID] reads 0.78 µg/mL (≈ 2.28 µM).
`CCCCCCCCCCCCCCCc1cccc(O)c1C(=O)O` [ANACARDIC ACID]: the MIC in the assay with Cutibacterium acnes [4] and with Cutibacterium acnes [4] (setting [8]) was 0.78 µg/mL (≈ 2.24 µM) each time.
For `C/C=C/c1ccc(OC)cc1` [ANETHOLE], the MIC with Cutibacterium acnes [4] (setting [8]) came to 100 µg/mL (≈ 675 µM).
Still for that read-out and setting: the value for `C=C1CC/C=C(\C)CC[C@@H]2[C@@H]1CC2(C)C` [BETA-CARYOPHYLLENE] was 6.25 µg/mL (≈ 30.6 µM); that for `C=C1CCC2CC1C2(C)C` (stereo not drawn) [BETA-PINENE] was 100 µg/mL (≈ 734 µM).
Still for that read-out and setting: the value for `CC[C@H](CC[C@@H](C)[C@H]1CC[C@H]2[C@@H]3CC=C4C[C@@H](O)CC[C@]4(C)[C@H]3CC[C@]12C)C(C)C` [BETA-SITOSTEROL] was more than 800 µg/mL; that for `CC1(C)C2CCC1(C)C(O)C2` (configuration not stated) [BORNEOL] was 200 µg/mL (≈ 1300 µM); that for `Cn1c(=O)c2c(ncn2C)n(C)c1=O` [CAFFEINE] was more than 400 µg/mL.
Same read-out and setting: the result for `CC12CCC(CC1=O)C2(C)C` (configuration not stated) [CAMPHOR] reads 200 µg/mL (≈ 1310 µM).
